For data set [1], the target named is T1, Prostaglandin E synthase (Homo sapiens) (UniProt O14684).
T1 sequence (whole entry): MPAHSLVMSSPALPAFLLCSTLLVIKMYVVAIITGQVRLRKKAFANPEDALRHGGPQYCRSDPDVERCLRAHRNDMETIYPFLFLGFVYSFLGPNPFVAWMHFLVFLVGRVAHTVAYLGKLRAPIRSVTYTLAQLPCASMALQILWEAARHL
Briefly: Inhibition of mPGES-1 derived from IL1beta and TNFalpha stimulated human HeLa cells microsomal fraction using PGH2 as substrate at 1 uM preincubated for 30 mins prior to substrate addition measured after 1 min by LC-MS/MS analysis relative to control. An outline of the steps: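 Microsomes were pelleted by ultracentrifugation and resuspended in buffer with 2.5 mM GSH; protein was measured by Bradford. PGE₂ was read by LC-MS/MS after solid-phase extraction with deuterated standards; n ≥ 3.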

Another data set deals with T2, Prostaglandin E synthase (Homo sapiens, UniProt O14684).
T2 sequence (O14684 whole entry): T1 sequence (whole entry)
Briefly: Inhibition of mPGES-1 derived from IL1beta and TNFalpha stimulated human HeLa cells microsomal fraction using PGH2 as substrate preincubated for 30 mins prior to substrate addition measured after 1 min by LC-MS/MS analysis. The essentials:
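Microsomes were pelleted by ultracentrifugation and resuspended in buffer with 2.5 mM GSH; protein was measured by Bradford. Screening used 1 μM final compound, and IC₅₀ (95% CI) came from increasing concentrations. PGE₂ was read by LC-MS/MS after solid-phase extraction with deuterated standards; n ≥ 3.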

The target of data set [2] is T3, Prostaglandin G/H synthase 1 (Ovis aries) (UniProt P05979).
T3 sequence (whole entry): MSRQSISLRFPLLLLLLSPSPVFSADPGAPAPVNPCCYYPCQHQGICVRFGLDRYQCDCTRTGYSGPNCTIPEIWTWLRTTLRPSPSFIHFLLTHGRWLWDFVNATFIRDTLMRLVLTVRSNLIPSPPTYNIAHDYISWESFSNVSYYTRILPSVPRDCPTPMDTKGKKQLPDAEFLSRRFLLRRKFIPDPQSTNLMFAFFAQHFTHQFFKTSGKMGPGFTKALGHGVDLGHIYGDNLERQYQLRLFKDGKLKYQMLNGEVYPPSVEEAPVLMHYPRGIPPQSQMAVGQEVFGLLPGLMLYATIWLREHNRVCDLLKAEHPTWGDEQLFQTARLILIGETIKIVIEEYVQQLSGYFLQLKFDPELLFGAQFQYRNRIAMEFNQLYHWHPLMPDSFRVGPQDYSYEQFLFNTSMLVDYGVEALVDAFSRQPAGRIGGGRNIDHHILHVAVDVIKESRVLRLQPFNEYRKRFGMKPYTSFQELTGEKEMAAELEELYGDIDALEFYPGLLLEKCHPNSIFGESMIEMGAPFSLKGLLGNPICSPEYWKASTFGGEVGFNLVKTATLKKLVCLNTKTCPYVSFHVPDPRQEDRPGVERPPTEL
The experiment in a line: Inhibition of ovine COX1-mediated PGE2 synthesis using PGH2 as substrate at 1 uM by LC-MS/MS analysis relative to control. The essentials: (§1)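 Direct enzyme test with a COX inhibitor screening kit, run per the kit protocol: COX-1 was ovine, COX-2 human recombinant. […] Prostaglandins were quantified by LC-MS/MS after solid-phase extraction. Mean of n ≥ 3.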

Data set [3] deals with T4, Prostaglandin G/H synthase 2 (Homo sapiens) (UniProt P35354).
T4 sequence (whole entry): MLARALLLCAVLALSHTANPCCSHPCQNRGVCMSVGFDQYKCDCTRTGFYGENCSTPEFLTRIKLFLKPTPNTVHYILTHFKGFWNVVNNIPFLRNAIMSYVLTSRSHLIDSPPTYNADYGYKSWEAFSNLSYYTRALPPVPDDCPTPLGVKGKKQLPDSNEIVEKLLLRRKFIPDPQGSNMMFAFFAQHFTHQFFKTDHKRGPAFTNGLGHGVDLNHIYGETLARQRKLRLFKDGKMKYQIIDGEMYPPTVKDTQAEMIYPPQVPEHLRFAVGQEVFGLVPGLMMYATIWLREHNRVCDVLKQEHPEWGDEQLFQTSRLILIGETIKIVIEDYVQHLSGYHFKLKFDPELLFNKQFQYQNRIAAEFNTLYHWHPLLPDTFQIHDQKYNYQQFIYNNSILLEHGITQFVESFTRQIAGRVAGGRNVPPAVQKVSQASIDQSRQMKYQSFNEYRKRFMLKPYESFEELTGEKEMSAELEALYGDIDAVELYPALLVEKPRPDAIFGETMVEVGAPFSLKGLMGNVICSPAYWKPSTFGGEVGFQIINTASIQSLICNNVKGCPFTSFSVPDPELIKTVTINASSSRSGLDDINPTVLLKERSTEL
The experiment in a line: Inhibition of human recombinant COX2-mediated PGE2 synthesis using PGH2 as substrate at 1 uM by LC-MS/MS analysis relative to control. The essentials:
as §1

Another data set concerns HeLa. Briefly: Cytotoxicity against IL1beta and TNFalpha-stimulated human HeLa cells at 1 to 10 uM after 24 hrs by WST1 assay. The data set is classed as cell-based. The essentials: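 HeLa cells were seeded at 3 × 10³ per well and grown 24 h at 37 °C. They were then stimulated with IL-1β (1 ng/mL) + TNFα (5 ng/mL) while treated with compound at 1, 10 or 100 μM, or DMSO, for 24 h. WST-1 was added for 90–150 min and absorbance read at 450 nm against 620 nm. Viability is percent of DMSO control, SEM, n ≥ 3.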

The target of data set [4] is T4, Prostaglandin G/H synthase 2 (Homo sapiens). The experiment in a line: Inhibition of COX2 in LPS-stimulated human whole blood assessed as residual PGE2 level at 100 uM preincubated for 15 mins prior to LPS-stimulation measured after 24 hrs by LC-MS/MS analysis relative to control. The essentials: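 Human whole blood received compound in DMSO plus acetylsalicylic acid (10 μg/mL) to block COX-1, 15 min at 37 °C. LPS (10 μg/mL final) in autologous plasma was added to induce COX-2/mPGES-1, and blood was incubated 24 h at 37 °C. Samples were chilled on ice 5 min, and plasma prostaglandins were extracted by solid-phase extraction and quantified by LC-MS/MS. Values are relative to vehicle.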

The target of data set [5] is T5, 5-lipoxygenase/FLAP (Homo sapiens) (UniProt P09917+P20292). Briefly: Inhibition of 5-lipoxygenase/FLAP in calcium ionophore-stimulated human whole blood assessed as residual LTB4 level at 10 uM preincubated for 15 mins prior to calcium ionophore-stimulation measured after 15 mins by LC-MS/MS analysis. It counts as protein-complex assay. An outline of the steps:
(§2)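 Heparinized human whole blood (500 μL) was preincubated with compound for 15 min at 37 °C. It was then stimulated with 20 μM calcium ionophore A23187 in autologous plasma for 15 min at 37 °C and chilled on ice for 5 min. Plasma was collected by centrifugation at 4 °C. Eicosanoids were recovered by liquid–liquid extraction with deuterated internal standards and quantified by LC-MS/MS (MRM). Levels are relative to vehicle-treated blood.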

In data set [6] the target is T5, 5-lipoxygenase/FLAP (Homo sapiens). Briefly: Inhibition of 5-lipoxygenase/FLAP in calcium ionophore-stimulated human whole blood assessed as residual 15(s)HETE level at 10 uM preincubated for 15 mins prior to calcium ionophore-stimulation measured after 15 mins by LC-MS/MS analysis. The data set is classed as protein-complex assay. An outline of the steps: as §2

Consider seven compounds from ChEMBL document CHEMBL2046422, “Structure-activity relationship of nonacidic quinazolinone inhibitors of human microsomal prostaglandin synthase 1 (mPGES 1)” (J Med Chem, 2012).

A value given as a limit tells only on which side of the number the result lay.

As for `CCCc1nc2ccc(NC(=O)c3c(F)cccc3Cl)cc2c(=O)n1Cc1cccc(Cl)c1`, the inhibition is 75.6% in data set [1], less than 0% in data set [2] and less than 0% in data set [3]. Also, it took 370 nM to reach half-maximal inhibition against Prostaglandin E synthase (IC50). For the same compound, the Activity result was “Non-toxic” with HeLa, 54.7% in data set [4], 94.1% in data set [5] and 111% in data set [6].

In the case of `CCCc1nc2ccc(NC(=O)c3ccccc3Cl)cc2c(=O)n1Cc1ccc(-c2cccc(OC)c2)cc1`, the inhibition amounted to 71.5% in data set [1], 20.1% in data set [2] and 2.5% in data set [3]. This compound had an IC50 against Prostaglandin E synthase of 210 nM. Moreover, the Activity entry with HeLa was “Non-toxic”; in data set [4] it was 50%; in data set [5], 70.9%; in data set [6], 80%.

In the case of `CCCc1nc2ccc(NC(=O)c3ccccc3Cl)cc2c(=O)n1Cc1ccc(-c2ccc(Cl)cc2)cc1`, the inhibition is 68.8% in data set [1], 2.6% in data set [2] and less than 0% in data set [3]. Further, the Activity result in the data set on HeLa is “Non-toxic”; in data set [4], 174%; in data set [5], 151%; in data set [6], 93.8%.

As for `CCCc1nc2ccc(NC(=O)c3ccccc3Cl)cc2c(=O)n1Cc1ccc(-c2cccc(Cl)c2)cc1`, the inhibition in data set [1] is 66.7%; in data set [2], less than 0%; in data set [3], 6.7%. This compound also gave an IC50 against Prostaglandin E synthase of 130 nM. Further, the Activity in data set [4] amounted to 51.2%; in data set [5], 83%; in data set [6] it was 83.1%.

With `CCCc1nc2ccc(NC(=O)c3ccccc3Cl)cc2c(=O)n1Cc1cccc(Cl)c1`, the inhibition in data set [1] is 86.3%; in data set [2], less than 0%; in data set [3] it was less than 0%. At Prostaglandin E synthase, this compound yielded a half-maximal inhibitory concentration (IC50) of 360 nM. Also, the Activity entry was “Non-toxic” in the data set on HeLa, 37.4% in data set [4], 93.7% in data set [5] and 90.3% in data set [6].

For the compound `CCCc1nc2ccc(NC(=O)c3ccccc3Cl)cc2c(=O)n1Cc1ccc(-c2ccccc2)cc1`, the inhibition was 74.2% in data set [1], 8.4% in data set [2] and 5.8% in data set [3]. In addition, on Prostaglandin E synthase, the IC50 amounted to 220 nM. For the same compound, the Activity result with HeLa is “Non-toxic”; in data set [4], 52.1%; in data set [5] it was 71.9%; in data set [6], 94.2%.

In the case of `CCCc1nc2ccc(NC(=O)c3ccccc3C)cc2c(=O)n1Cc1cccc(Cl)c1`, the inhibition was 63.1% in data set [1], less than 0% in data set [2] and less than 0% in data set [3]. The compound also had an IC50 on Prostaglandin E synthase of 260 nM. Besides, the Activity entry was “Non-toxic” in the data set with HeLa, 53% in data set [4], 72.7% in data set [5] and 83.4% in data set [6].

A word on the inhibition: it is the share of the control response that was lost under treatment. The IC50 is the midpoint of a concentration-inhibition curve. High values mean weaker potency in that assay, low ones greater potency in that assay.
